Data: ChEMBL document CHEMBL1158998, “Studies on iridoids of tissue cultures of Penstemon serrulatus: isolation and their antiproliferative properties” (J Nat Prod, 1992)

Assays:
[1] = Antiproliferative activity against BALB/c mouse splenocytes assessed as inhibition of [3H]thymidine incorporation into DNA at 1 uM after 24 hrs […] relative to control; type: cell-based, Splenocyte
In short: (§1)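 Spleens from male BALB/c mice (5–6 weeks) were teased into single cells in RPMI-1640 with 20 mM Hepes (pH 7.35) and checked by trypan blue. After 30 min preincubation, 10^6 cells/ml were held in medium with 15% FCS, with compound dissolved in medium. Incubation was at 37° in air-CO₂ (95:5). [³H]-thymidine (2 μCi/ml) was added after 1 h and the run stopped 24 h later. Read-out is cpm/10^6 cells; % inhibition = [1 − cpm treated/cpm control]×100; Student's t-test.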

[2] = Antiproliferative activity against BALB/c mouse splenocytes assessed as inhibition of [3H]thymidine incorporation into DNA at 10 uM after 24 hrs […] relative to control; type: cell-based, Splenocyte; in short: as §1
[3] = Antiproliferative activity against BALB/c mouse splenocytes assessed as inhibition of [3H]thymidine incorporation into DNA at 100 uM after 24 hrs […] relative to control; type: cell-based, Splenocyte; in short: as §1
[4] = Antiproliferative activity against Syrian hamster hepatoma cells assessed as inhibition of [3H]thymidine incorporation into DNA at 10 uM after 24 hrs […] relative to control; type: functional; details: Mesocricetus auratus
In short: (§2)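 Hepatoma was raised in Syrian hamsters by s.c. Kirkman-Robbins hepatoma pulp. Tumour cells were freed mechanically and with 0.4% collagenase plus 0.2% trypsin (>95% viable). After 30 min preincubation, 0.5×10^6 cells/ml were held in RPMI-1640 with 15% FCS and compound in medium at 37°, air-CO₂ (95:5). [³H]-thymidine (2 μCi/ml) was added at 1 h and incubation ended 24 h later. Read-out is cpm/10^6 cells; % inhibition vs control; Student's t-test.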

[5] = Antiproliferative activity against Syrian hamster hepatoma cells assessed as inhibition of [3H]thymidine incorporation into DNA at 100 uM after 24 hrs […] relative to control; type: functional; details: Mesocricetus auratus; in short: as §2

Row | Structure (SMILES) | inhibition at 24 h, 1 µM [1] [%] | inhibition at 24 h, 10 µM [2] [%] | inhibition at 24 h, 100 µM [3] [%] | inhibition at 10 µM [4] [%] | inhibition at 100 µM [5] [%]
1 | CC(C)CC(=O)O[C@@H]1OC=C(CO[C@@H]2O[C@H](CO)[C@@H](O)[C@H](O)[C@H]2O)[C@@H]2CC=C(CO)[C@@H]12 | 4 | 24 | 59 | 12 | 69
2 | C=C1[C@H]2[C@H](OC(=O)CC(C)C)OC=C(CO[C@@H]3O[C@H](CO)[C@@H](O)[C@H](O)[C@H]3O)[C@@H]2C[C@@H]1O | 9 | 16 | 45 | 18 | 75
3 | CC(C)CC(=O)O[C@@H]1OC=C(CO)[C@@H]2CC=C(CO)[C@@H]12 | 15 | 25 | 60 |  | 
